From ChEMBL document CHEMBL2062372, “Biotin analogues with antibacterial activity are potent inhibitors of biotin protein ligase” (ACS Med Chem Lett, 2012)
Converted amounts (≈) assume the structure as drawn.

Tests used:
Staphylococcus = assay: Antibacterial activity against coagulase-negative Staphylococcus after 16 to 24 hrs by broth microdilution method; format: functional
[1] = Selectivity ratio of Ki for Escherichia coli BPL to Ki for human BPL
Summary of the method: (§1)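 Selectivity is the ratio of Ki values from the radiolabeled-biotin incorporation assay with purified recombinant BPLs. Each Ki is the mean of three independent experiments.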

[2] = Selectivity ratio of Ki for human BPL to Ki for Staphylococcus aureus BPL; summary of the method: as §1
HepG2 = assay: Cytotoxicity against human HepG2 cells assessed as change in metabolic activity at 64 ug/ml after 24 to 48 hrs by WST1 assay; format: ADME, cell-based
[3] = Displacement of [3H]-biotin from Staphylococcus aureus BPL after 20 mins by scintillation counting
Summary of the method: (§2)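 Purified recombinant BPL was tested in an in vitro biotinylation assay that measured incorporation of radiolabeled biotin into protein. Ki is reported where inhibition was seen, as the mean (standard error) of three independent experiments.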

Staphylococcus aureus [4] = assay: Antibacterial activity against methicillin-resistant Staphylococcus aureus after 16 to 24 hrs by broth microdilution method; format: functional
[5] = Selectivity ratio of Ki for Escherichia coli BPL to Ki for Staphylococcus aureus BPL; summary of the method: as §1
Staphylococcus aureus [6] = assay: Antibacterial activity against methicillin-susceptible Staphylococcus aureus after 16 to 24 hrs by broth microdilution method; format: functional
Biotin--protein ligase = target: T1, Biotin--protein ligase (Homo sapiens, UniProt P50747); assay: Displacement of [3H]-biotin from human BPL after 20 mins by scintillation counting; summary of the method: as §2
T1 sequence (P50747 whole entry): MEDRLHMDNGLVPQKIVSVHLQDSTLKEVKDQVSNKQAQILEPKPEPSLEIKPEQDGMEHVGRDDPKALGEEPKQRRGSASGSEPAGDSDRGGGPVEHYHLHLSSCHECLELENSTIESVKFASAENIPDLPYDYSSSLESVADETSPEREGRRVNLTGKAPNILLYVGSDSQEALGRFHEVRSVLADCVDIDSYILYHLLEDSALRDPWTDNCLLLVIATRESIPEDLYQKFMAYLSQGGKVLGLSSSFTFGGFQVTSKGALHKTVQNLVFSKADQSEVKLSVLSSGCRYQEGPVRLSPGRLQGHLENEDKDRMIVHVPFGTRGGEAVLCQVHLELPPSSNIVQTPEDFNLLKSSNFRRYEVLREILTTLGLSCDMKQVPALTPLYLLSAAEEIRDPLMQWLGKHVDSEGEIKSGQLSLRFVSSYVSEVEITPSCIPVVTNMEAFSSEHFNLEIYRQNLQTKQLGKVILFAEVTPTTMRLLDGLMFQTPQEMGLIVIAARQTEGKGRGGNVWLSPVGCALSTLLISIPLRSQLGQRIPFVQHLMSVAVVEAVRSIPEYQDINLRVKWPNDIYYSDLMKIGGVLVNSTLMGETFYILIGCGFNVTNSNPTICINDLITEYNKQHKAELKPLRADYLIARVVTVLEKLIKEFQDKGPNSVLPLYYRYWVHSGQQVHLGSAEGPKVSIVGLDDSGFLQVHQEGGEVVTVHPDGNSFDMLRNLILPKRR

[7] = Binding affinity to Staphylococcus aureus BPL by surface plasmon resonance
Summary of the method: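 S. aureus BPL was immobilized on the SPR surface, with varying inhibitor concentrations in the running buffer. Ka and kd come from the sensorgrams. KD was calculated from steady-state affinity where on and off rates were too fast for kinetic evaluation.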

[8] = Displacement of [3H]-biotin from Escherichia coli BPL after 20 mins by scintillation counting; summary of the method: as §2

C#CCCCC[C@@H]1SC[C@@H]2NC(=O)N[C@@H]21 gave an MIC50 (Staphylococcus) of 4 µg/mL (≈ 17.8 µM), an MIC90 (Staphylococcus) of 8 µg/mL (≈ 35.7 µM) and a Ratio Ki [1] of 4.5. For the same molecule, the Ratio Ki [2] was 2.5, the Activity (HepG2) was “Non-toxic” and the Ki [3] was 0.08 µM. For the same molecule, the MIC50 (Staphylococcus aureus [4]) was 8 µg/mL (≈ 35.7 µM), the MIC90 (Staphylococcus aureus [4]) was 16 µg/mL (≈ 71.3 µM) and the Ratio Ki [5] was 11.3. It also gave an MIC50 (Staphylococcus aureus [6]) of 8 µg/mL (≈ 35.7 µM), an MIC90 (Staphylococcus aureus [6]) of 16 µg/mL (≈ 71.3 µM) and a Ki (Biotin--protein ligase) of 0.2 µM. The Kd [7] was 0.08 µM and the Ki [8] was 0.9 µM.

With CCCCCC[C@@H]1SC[C@@H]2NC(=O)N[C@@H]21 the Ratio Ki [1] was 1.1, the Ratio Ki [2] was 12.4 and the Activity (HepG2) was “Non-toxic”. It also gave a Ki [3] of 0.52 µM, a Ratio Ki [5] of 14 and a Ki (Biotin--protein ligase) of 6.43 µM. For the same molecule, the Ki [8] was 7.3 µM.

Work on NCCCCC[C@@H]1SC[C@@H]2NC(=O)N[C@@H]21 yielded a Ki [3] greater than 20 µM, a Ki (Biotin--protein ligase) greater than 20 µM and a Ki [8] greater than 20 µM.

For O=C1N[C@H]2[C@H](CS[C@H]2CCCCCCO)N1, the Activity (HepG2) was “Non-toxic”, the Ki [3] was greater than 20 µM and the Ki (Biotin--protein ligase) was greater than 20 µM. For the same molecule, the Ki [8] was greater than 20 µM.

For CCCCC[C@@H]1SC[C@@H]2NC(=O)N[C@@H]21, the MIC50 (Staphylococcus) was 2 µg/mL (≈ 9.33 µM), the MIC90 (Staphylococcus) was 8 µg/mL (≈ 37.3 µM) and the Ratio Ki [1] was 7.9. For the same molecule, the Ratio Ki [2] was 2.8, the Activity (HepG2) was “Non-toxic” and the Ki [3] was 0.05 µM. It also gave an MIC50 (Staphylococcus aureus [4]) of 8 µg/mL (≈ 37.3 µM), an MIC90 (Staphylococcus aureus [4]) of 16 µg/mL (≈ 74.6 µM) and a Ratio Ki [5] of 22. The MIC50 (Staphylococcus aureus [6]) was 8 µg/mL (≈ 37.3 µM), the MIC90 (Staphylococcus aureus [6]) was 16 µg/mL (≈ 74.6 µM) and the Ki (Biotin--protein ligase) was 0.14 µM. For the same molecule, the Kd [7] was 0.06 µM and the Ki [8] was 1.1 µM.

For C#CCCCCC[C@@H]1SC[C@@H]2NC(=O)N[C@@H]21, the Ratio Ki [1] was 2.1, the Ratio Ki [2] was 11.7 and the Activity (HepG2) was “Non-toxic”. For the same molecule, the Ki [3] was 0.3 µM, the Ratio Ki [5] was 24.4 and the Ki (Biotin--protein ligase) was 3.5 µM. The Ki [8] was 7.33 µM.

With C#CCCCCCC[C@@H]1SC[C@@H]2NC(=O)N[C@@H]21 the Ratio Ki [1] was 1.7, the Ratio Ki [2] was 5 and the Activity (HepG2) was “Non-toxic”. For the same molecule, the Ki [3] was 2.4 µM, the Ratio Ki [5] was 8.3 and the Ki (Biotin--protein ligase) was 12 µM. It also gave a Ki [8] of 20 µM.

In the case of NCCCC[C@@H]1SC[C@@H]2NC(=O)N[C@@H]21, the Ki [3] is reported as greater than 20 µM, the Ki (Biotin--protein ligase) is reported as greater than 20 µM and the Ki [8] is reported as greater than 20 µM.

Molecule O=C1N[C@H]2[C@H](CS[C@H]2CCCCCO)N1 has a Ratio Ki [1] of 1, a Ratio Ki [2] of 1.1 and a Ki [3] of 3.37 µM. For the same molecule, the Ratio Ki [5] was 1.2, the Ki (Biotin--protein ligase) was 3.85 µM and the Kd [7] was 2.5 µM. For the same molecule, the Ki [8] was 3.96 µM.
